# Experimental data pooled from the literature.
# Lines come from different studies, so protocols differ.
# RPS6KA4 N-terminal kinase domain: Ribosomal protein S6 kinase alpha-4, N-terminal kinase domain (RPS6KA4, Homo sapiens, UniProt O75676)
# RPS6KA4: Ribosomal protein S6 kinase alpha-4 (RPS6KA4, Homo sapiens, UniProt O75676)
# RPS6KA4 C-terminal kinase domain: Ribosomal protein S6 kinase alpha-4, C-terminal kinase domain (RPS6KA4, Homo sapiens, UniProt O75676)
SMILES,target,assay,conditions,quantity,value
CCC(=O)N[C@H]1CC[C@@H](C(=O)N(C)c2ccc(-c3nc4ccccc4o3)cc2)C1,RPS6KA4 N-terminal kinase domain,"cell-free assay, competition with immobilised ligand",1 µM,remaining binding,100%
Cc1ccc(C(=O)Nc2ccc(CN3CCN(C)CC3)c(C(F)(F)F)c2)cc1C#Cc1cnc2cccnn12,RPS6KA4,"enzyme activity, inhibitor",23.5 nM,activity vs control,100%
COc1cc2ncnc(Nc3ccc(Oc4ccccc4)c(C)c3C)c2cc1OC,RPS6KA4,"enzyme activity, inhibitor",1 µM,inhibition,-5%
CN(c1nccc(-c2cnn3ncccc23)n1)C1CC1,RPS6KA4 N-terminal kinase domain,"binding, competition with immobilised ligand",1 µM,remaining binding,100%
CCN(CC)c1ccc(C2=NNC(=O)CC2C)cc1[N+](=O)[O-] (stereo not shown),RPS6KA4,"enzyme activity, inhibitor",10 µM,remaining activity,82%
COc1cc2c(N3CCN(C(=O)Nc4ccc(OC(C)C)cc4)CC3)ncnc2cc1OCCCN1CCCCC1,RPS6KA4,cell-free assay,0.5 µM,remaining signal,120%
O=C(Nc1cnn(-c2csc(C(=O)NC3COC3)c2)c1)Nc1c(F)cccc1Cl,RPS6KA4,"enzyme activity, inhibitor",5 µM,remaining activity,99.8%
COc1cccc2c(NCc3ccccc3)nc(-n3c(N)nc4ccccc43)nc12,RPS6KA4 N-terminal kinase domain,"target engagement in cells, inhibitor, chemoproteomics",20 mM,inhibition,7.3%
Clc1ccc(Nc2nnc(Cc3ccncc3)c3ccccc23)cc1,RPS6KA4,cell-free assay,0.5 µM,remaining signal,98%
CC(C)(C)c1nc2c(s1)c1nc(N)ncc1c1ccc(NS(=O)(=O)c3c(F)cccc3F)c(F)c12,RPS6KA4,"enzyme activity, inhibitor, radiometric",1 µM,remaining activity,84%
Cn1cncc1C1=CN(c2ncnc3[nH]cnc23)CCS1,RPS6KA4,"enzyme activity, inhibitor, radiometric",2 µM,inhibition,75.5%
CC(C)c1ccc(NC(=O)c2cccs2)c(-c2nc3ccccc3[nH]c2=O)c1,RPS6KA4,"enzyme activity, inhibitor",1 µM,activity vs control,96%
CN(C)c1nccc(-c2cnn3ncccc23)n1,RPS6KA4 N-terminal kinase domain,"binding, competition with immobilised ligand",1 µM,remaining binding,82%
Cc1cnc(NC2CCOCC2)nc1-n1cnc(C(=O)NC(CN)c2cc(F)cc(Cl)c2)c1 (stereo not shown),RPS6KA4,"enzyme activity, inhibitor, radiometric",1 µM,remaining activity,80%
C[C@H](NC(=O)c1cnc2n1[C@](C)(Cc1ccc(C#N)cc1)C(=O)N2c1cc(Cl)c(F)c(Cl)c1)C(=O)NC1(c2ccccn2)CC1,RPS6KA4 C-terminal kinase domain,"cell-free assay, competition with immobilised ligand",1 µM,remaining binding,92%
CN(C)c1nccc(-c2cnc3ncccn23)n1,RPS6KA4 N-terminal kinase domain,"binding, competition with immobilised ligand",1 µM,remaining binding,80%
CO[C@H]1CC[C@H](CNc2ccc(S(=O)(=O)NC(=O)c3ccc(N4CCN(CC5=C(c6ccc(Cl)cc6)CC(C)(C)CC5)CC4)cc3Oc3cnc4[nH]ccc4c3)cc2[N+](=O)[O-])CC1,RPS6KA4 N-terminal kinase domain,"cell-free assay, competition with immobilised ligand",1 µM,remaining binding,95%
Cc1ccc(Nc2nccc(N(C)c3ccc4c(C)n(C)nc4c3)n2)cc1S(N)(=O)=O,RPS6KA4,"enzyme activity, inhibitor",0.5 µM,remaining activity,102%
CC(=O)C1=C(C)N(c2cccc(C(F)(F)F)c2)C(=O)N[C@@H]1c1ccc(C#N)nc1,RPS6KA4 C-terminal kinase domain,"cell-free assay, competition with immobilised ligand",1 µM,remaining binding,78.8%
c1ccc(CNc2nc(N3CCOc4ccccc43)nc3c2CCCC3)cc1,RPS6KA4 N-terminal kinase domain,"target engagement in cells, inhibitor, chemoproteomics",20 mM,inhibition,2.6%
Cc1cc(C)c(-n2ccn3nc(-c4cccnc4)cc23)cc1NC(=O)c1cc(C#N)cc(S(F)(F)(F)(F)F)c1,RPS6KA4 N-terminal kinase domain,"cell-free assay, competition with immobilised ligand",0.1 µM,remaining binding,100%
N#CCCc1ccc2c(c1)-c1[nH]c3ccc([N+](=O)[O-])cc3c1CC(=O)N2,RPS6KA4,cell-free assay,0.5 µM,remaining signal,85.8%
C[C@@H]1CCN(c2nccc(-c3cnn4ncccc34)n2)C1,RPS6KA4 N-terminal kinase domain,"binding, competition with immobilised ligand",1 µM,remaining binding,60%
CCS(=O)(=O)c1cc2cc(C[C@](O)(CC(C)(C)c3ccc(F)cc3C(N)=O)C(F)(F)F)[nH]c2cn1,RPS6KA4 C-terminal kinase domain,"cell-free assay, competition with immobilised ligand",1 µM,remaining binding,94%
Nc1ncnc2occ(-c3ccc(NC(=O)Nc4cc(C(F)(F)F)ccc4F)cc3)c12,RPS6KA4 N-terminal kinase domain,"cell-free assay, inhibitor",20 µM,remaining signal,2.1%
N[C@@H]1CCN(c2nccc(-c3cnn4ncccc34)n2)C1,RPS6KA4 N-terminal kinase domain,"binding, competition with immobilised ligand",1 µM,remaining binding,100%
CNc1cccc2cc(C(=O)Nc3ccc(C(=O)O)cc3)c(=O)[nH]c12,RPS6KA4,"enzyme activity, inhibitor",10 µM,inhibition,8.2%
O=C(Nc1cccnn1)N1CCC(=Cc2cccc(Oc3ccc(C(F)(F)F)cn3)c2)CC1,RPS6KA4 N-terminal kinase domain,"cell-free assay, competition with immobilised ligand",1 µM,remaining binding,98%
CCOc1cc(-c2nncn2C)ccc1Nc1ncc2cc(C)nc(NCC(C)(C)C)c2n1,RPS6KA4,"enzyme activity, inhibitor, FRET",1 µM,inhibition,< 15%
Cc1nc(Cc2cccc(C(F)(F)F)c2)sc1-c1ccc(C(N)=O)nc1,RPS6KA4 C-terminal kinase domain,"cell-free assay, competition with immobilised ligand",1 µM,remaining binding,100%
O=C(Nc1cnn(-c2csc(C(=O)NC3COC3)c2)c1)Nc1ccccc1Cl,RPS6KA4,"enzyme activity, inhibitor",5 µM,remaining activity,90.7%
